# ChEMBL document CHEMBL1122650, “Synthesis and central nervous system properties of 2-[(alkoxycarbonyl)amino]-4(5)-phenyl-2-imidazolines” (J Med Chem, 1984)
# The source made the active and inactive calls. The calls are words filed in the database; no cut-off is given here.
# Tested on: not listed separately
# Assay: HPLC capacity factor (k')
# Type: ADME
# Conditions: not given
row,Compound,Log k'
1,CCOC(=O)NC1=NC(c2cccc(Cl)c2)CN1C (stereo unspecified),0.78
2,CCOC(=O)NC1=NC(c2ccccc2)CN1C (stereo unspecified),0.41
3,COC(=O)NC1=NC(c2ccccc2Cl)CN1 (stereo unspecified),0.29
4,CCC(=O)NC1=NC(c2ccccc2)CN1 (stereo unspecified),0.17
5,CC(C)COC(=O)NC1=NC(c2ccccc2)CN1 (stereo unspecified),0.94
6,NC1=NC(c2ccccc2)CN1 (stereo unspecified),-3.74
7,COC(=O)NC1=NC(c2cccc(F)c2)CN1 (stereo unspecified),-0.1
8,COC(=O)NC1=NC(c2ccc(SC)cc2)CN1C (stereo unspecified),0.61

# Tested on: Mus musculus
# Assay: Compound was evaluated in vivo for reserpine hypothermia after oral administration in mouse.
# Type: functional
# Conditions: not given
# In short: (§1)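 Male HLa (ICR) BR mice, 18-24 g, in groups of eight; reserpine 5 mg/kg ip given 2 h before oral test compound as aqueous solution. Rectal temperature taken hourly; 1-4-h hypothermia assessed by analysis of variance.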
row,Compound,ED50
1,COC(=O)NC1=NC(c2cccc(F)c2)CN1 (stereo unspecified),36 mg/kg

# Tested on: Mus musculus
# Assay: Compound was evaluated in vivo for reserpine hypothermia after oral administration in mouse. Minimum active dose was reported; 10-30% reduction.
# Type: functional, organism-based
# Conditions: not given
# In short: as §1
row,Compound,ED50
1,CC(C)COC(=O)NC1=NC(c2ccccc2)CN1 (stereo unspecified),10-30% reduction

# Tested on: Mus musculus
# Assay: Compound was evaluated in vivo for reserpine hypothermia after oral administration in mouse. Minimum active dose was reported; Inactive
# Type: functional, organism-based
# Conditions: not given
# In short: as §1
row,Compound,ED50
1,COC(=O)NC1=NC(c2ccc(SC)cc2)CN1C (stereo unspecified),inactive

# Organism: Mus musculus
# Assay: Inhibition of radioactive NE [3H]norepinephrine uptake into mouse heart
# Type: functional
# Conditions: not given
# In short: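 Mice dosed ip (aqueous solution) before iv [3H]NE; hearts removed 3 h after label, washed, weighed, dissolved in Protosol and counted as dpm per mg tissue. Dose-response from linear regression.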
row,Compound,ED50
1,NC1=NC(c2ccccc2)CN1 (stereo unspecified),0.3 mg/kg

# Organism: Mus musculus
# Assay: Evaluated for antagonism of reserpine induced hypothermia;I= Inactive
# Type: functional, organism-based
# Conditions: not given
# In short: as §1
row,Compound,HYPO
1,COC(=O)NC1=NC(c2ccc(SC)cc2)CN1C (stereo unspecified),inactive

# Organism: Mus musculus
# Assay: Compound was evaluated for antagonism of reserpine induced hypothermia;I= Inactive.
# Type: functional, organism-based
# Conditions: not given
# In short: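 Male HLa (ICR) BR mice (18-24 g), groups of eight, dosed ip with 5 mg/kg reserpine 2 h before oral test compound given as aqueous solution. Rectal temperature measured hourly; 1-4-h thermia assessed by analysis of variance.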
row,Compound,HYPO
1,CC(C)COC(=O)NC1=NC(c2ccccc2)CN1 (stereo unspecified),inactive

# Organism: Mus musculus
# Assay: Mouse behavior activity was determined; D=Depressant.
# Type: functional, organism-based
# Conditions: not given
# In short: (§2)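 Male Simonsen (ICR) fBR mice, 18-24 g, groups of three, given 3, 10, 30, 100, 300 or 1000 mg/kg ip as aqueous solution and observed for behavioral profile; deaths followed up to 7 days.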
row,Compound,Mouse behavior activity
1,COC(=O)NC1=NC(c2ccccc2Cl)CN1 (stereo unspecified),Depressant
2,COC(=O)NC1=NC(c2cccc(F)c2)CN1 (stereo unspecified),Depressant

# Organism: Mus musculus
# Assay: Mouse behavior activity was determined; Dwk= Depressant Weak
# Type: functional, organism-based
# Conditions: not given
# In short: as §2
row,Compound,Mouse behavior activity
1,CCC(=O)NC1=NC(c2ccccc2)CN1 (stereo unspecified),Depressant

# Organism: Mus musculus
# Assay: Mouse behavior activity was determined; Dwk= Depressant Weak.
# Type: functional, organism-based
# Conditions: not given
# In short: as §2
row,Compound,Mouse behavior activity
1,CC(C)COC(=O)NC1=NC(c2ccccc2)CN1 (stereo unspecified),Depressant

# Organism: Mus musculus
# Assay: Mouse behavior activity was determined;D= Depressant
# Type: functional, organism-based
# Conditions: not given
# In short: as §2
row,Compound,Mouse behavior activity
1,CCOC(=O)NC1=NC(c2cccc(Cl)c2)CN1C (stereo unspecified),Depressant

# Organism: Mus musculus
# Assay: Compound was evaluated for antagonism of reserpine induced hypothermia.
# Type: functional
# Conditions: not given
# In short: as §1
row,Compound,HYPO
1,CCOC(=O)NC1=NC(c2cccc(Cl)c2)CN1C (stereo unspecified),<0.5 mg/kg

# Organism: Mus musculus
# Assay: Compound was evaluated for maximal electroshock antagonism (MES) against mice
# Type: functional
# Conditions: not given
# In short: (§3)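 Male HLa (ICR) BR mice, groups of eight to ten, dosed ip (aqueous solution) 15 min before transcorneal electroshock (50 mA, 0.2 s). End point: abolition of tonic hind-limb extension; quantal ED50 by Litchfield-Wilcoxon.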
row,Compound,ED50
1,CCOC(=O)NC1=NC(c2cccc(Cl)c2)CN1C (stereo unspecified),74 mg/kg
2,CCOC(=O)NC1=NC(c2ccccc2)CN1C (stereo unspecified),78 mg/kg
3,COC(=O)NC1=NC(c2ccccc2Cl)CN1 (stereo unspecified),50 mg/kg
4,CCC(=O)NC1=NC(c2ccccc2)CN1 (stereo unspecified),75 mg/kg
5,COC(=O)NC1=NC(c2cccc(F)c2)CN1 (stereo unspecified),70 mg/kg
6,COC(=O)NC1=NC(c2ccc(SC)cc2)CN1C (stereo unspecified),100 mg/kg

# Organism: Mus musculus
# Assay: Compound was evaluated for maximal electroshock antagonism (MES) against mice; Inactive
# Type: functional, organism-based
# Conditions: not given
# In short: as §3
row,Compound,ED50
1,NC1=NC(c2ccccc2)CN1 (stereo unspecified),inactive

# Organism: Mus musculus
# Assay: Compound was evaluated for maximal electroshock antagonism (MES) against mice; Inactive.
# Type: functional, organism-based
# Conditions: not given
# In short: as §3
row,Compound,ED50
1,CC(C)COC(=O)NC1=NC(c2ccccc2)CN1 (stereo unspecified),inactive

# Tested on: Mus musculus
# Assay: Reserpine hypothermia antagonism in mouse administered perorally with 5 mg/kg of reserpine 2 hour prior to test compound administration
# Type: functional
# Conditions: route oral
row,Compound,Reserpine hypothermia
1,NC1=NC(c2ccccc2)CN1 (stereo unspecified),< 10 mg/kg

# Tested on: Mus musculus
# Assay: Compound was evaluated in vivo for reserpine hypothermia after oral administration in mouse. Minimum active dose was reported; rigidity was potentiated by compound.
# Type: functional, organism-based
# Conditions: not given
# In short: as §1
row,Compound,P
1,CCOC(=O)NC1=NC(c2ccccc2)CN1C (stereo unspecified),rigidity was potentiated by compound

# Organism: Mus musculus
# Assay: Righting ability was determined in mice before rapid rolling (unaroused)
# Type: functional
# Conditions: not given
# In short: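 Male Simonsen (ICR) fBR mice, 18-24 g, groups of ten, dosed with aqueous compound. Righting ability checked before (unaroused) and after (aroused) rapid rolling in the hand; ED50 by Litchfield-Wilcoxon method.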
row,Compound,Loss of righting reflex
1,CCOC(=O)NC1=NC(c2cccc(Cl)c2)CN1C (stereo unspecified),70 mg/kg
2,CCOC(=O)NC1=NC(c2ccccc2)CN1C (stereo unspecified),100 mg/kg
3,COC(=O)NC1=NC(c2ccccc2Cl)CN1 (stereo unspecified),200 mg/kg

# Organism: Rattus norvegicus
# Assay: Inhibition of the 5-HT [14C]5-HT uptake by rat brain slices In vitro
# Type: functional
# Conditions: not given
# In short: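 Rat cerebral cortex slices, 5 mg tissue per mL Krebs-Henseleit buffer, incubated at 37 °C with [3H]NE or [14C]5-HT; blanks at 4 °C, undosed controls. Stopped after 20 min by filtration; slice radioactivity counted; IC50 from linear regression of uptake inhibition.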
row,Compound,IC50
1,NC1=NC(c2ccccc2)CN1 (stereo unspecified),31 µM

# Organism: Rattus norvegicus
# Assay: Inhibition of the NE [3H]Norepinephrine uptake by rat brain slices In vitro
# Type: functional
# Conditions: not given
row,Compound,IC50
1,NC1=NC(c2ccccc2)CN1 (stereo unspecified),0.1 µM

# Organism: Mus musculus
# Assay: Mouse behavior activity was determined; S-D=Stimulant-Depressant
# Type: functional, organism-based
# Conditions: not given
# In short: as §2
row,Compound,Mouse behavior activity
1,CCOC(=O)NC1=NC(c2ccccc2)CN1C (stereo unspecified),Stimulant-Depressant
2,NC1=NC(c2ccccc2)CN1 (stereo unspecified),Stimulant-Depressant

# Organism: Mus musculus
# Assay: Evaluated for antagonism of reserpine induced hypothermia
# Type: functional
# Conditions: not given
# In short: as §1
row,Compound,HYPO
1,CCOC(=O)NC1=NC(c2ccccc2)CN1C (stereo unspecified),<0.5 mg/kg
2,CCC(=O)NC1=NC(c2ccccc2)CN1 (stereo unspecified),>20 mg/kg

# Tested on: not listed separately
# Assay: Lethal dose in mouse, in groups of ten
# Type: toxicity, organism-based
# Conditions: in vivo
row,Compound,LD50
1,CCOC(=O)NC1=NC(c2cccc(Cl)c2)CN1C (stereo unspecified),300 mg/kg
2,CCOC(=O)NC1=NC(c2ccccc2)CN1C (stereo unspecified),200 mg/kg
3,COC(=O)NC1=NC(c2ccccc2Cl)CN1 (stereo unspecified),500 mg/kg
4,CCC(=O)NC1=NC(c2ccccc2)CN1 (stereo unspecified),500 mg/kg
5,CC(C)COC(=O)NC1=NC(c2ccccc2)CN1 (stereo unspecified),700 mg/kg
6,NC1=NC(c2ccccc2)CN1 (stereo unspecified),300 mg/kg
7,COC(=O)NC1=NC(c2cccc(F)c2)CN1 (stereo unspecified),200 mg/kg
